In ChEMBL document CHEMBL1147825, “2H-benzimidazole 1,3-dioxide derivatives: a new family of water-soluble anti-trypanosomatid agents” (J Med Chem, 2006):

Test system: Trypanosoma cruzi
Test: Antitrypanosomatid activity against Trypanosoma cruzi Tulahuen 2 epimastigote form at 25 uM
Format: functional
Conditions: read-out: GI
Method in brief: (§1)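 Tulahuen 2 epimastigotes in BHI-tryptose plus 5% FCS at 28°C, inoculated at 1×10^6 cells/mL with compound (25 or 100 µM) from DMSO stock, final DMSO ≤0.4%. Growth over 5 days followed by A600; %GI computed from day-0 and day-5 absorbances of treated vs compound-free control cultures; mean of three experiments.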

SMILES	inhibition of growth at 25 µM [%]
CC1CS(=O)(=O)CCN1/N=C/c1ccc([N+](=O)[O-])o1 (centres undefined) [NIFURTIMOX]	93
O=[N+]([O-])c1ccc2c(c1)[n+]([O-])c1n2CCCC1	0
Cc1n(O)c2ccc(Cl)cc2[n+]1[O-]	0
CCCCCCNC(=O)N/N=C/c1ccc2c(c1)=[N+]([O-])C(C)(C)[N+]=2[O-]	69
O=[N+]([O-])c1ccc2c(c1)[n+]([O-])c1n2CCC1	0
O=[N+]([O-])c1ccc2c(c1)[n+]([O-])c1n2CCSC1	0
Cc1n(O)c2ccc(Br)cc2[n+]1[O-]	0
CCCCCOn1c(C)[n+]([O-])c2ccccc21	0
O=C(Cn1ccnc1[N+](=O)[O-])NCc1ccccc1 [BENZNIDAZOLE]	92
CCOC(=O)COn1c(C)[n+]([O-])c2ccccc21	1
CCOC(=O)COn1c(C)[n+]([O-])c2cc(/C=C/c3ccccc3)ccc21	8
CCOC(=O)COn1c(C)[n+]([O-])c2cc(C)ccc21	25
Cc1n(O)c2ccc(/C=C/c3ccccc3)cc2[n+]1[O-]	19

Test system: Trypanosoma cruzi
Test: Antitrypanosomatid activity against Trypanosoma cruzi Tulahuen 2 epimastigote form at 100 uM
Format: functional
Conditions: read-out: GI
Method in brief: as §1

SMILES	inhibition of growth at 100 µM [%]
Cc1n(O)c2ccc(Cl)cc2[n+]1[O-]	8
Cc1n(O)c2ccc(Br)cc2[n+]1[O-]	18
CCCCCOn1c(C)[n+]([O-])c2ccccc21	57
CCOC(=O)COn1c(C)[n+]([O-])c2ccccc21	12
CCOC(=O)COn1c(C)[n+]([O-])c2cc(/C=C/c3ccccc3)ccc21	11
CCOC(=O)COn1c(C)[n+]([O-])c2cc(C)ccc21	15
Cc1n(O)c2ccc(/C=C/c3ccccc3)cc2[n+]1[O-]	15

Test system: Trypanosoma cruzi
Test: Antitrypanosomatid activity against Trypanosoma cruzi Tulahuen 2 epimastigote form
Format: functional, organism-based
Conditions: not given
Method in brief: (§2)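 Epimastigotes grown at 28°C in BHI-tryptose with 5% fetal calf serum; 5-day stationary-phase cells inoculated at 1×10^6 cells/mL with compound added from DMSO stock (final DMSO ≤0.4%; control contains 0.4% DMSO). Growth followed by A600; at day 5 absorbance related to control across increasing concentrations; IC50 taken as concentration reducing absorbance ratio to 50%.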

SMILES	IC50 [µM]
O=C(Cn1ccnc1[N+](=O)[O-])NCc1ccccc1 [BENZNIDAZOLE]	8.5

Test system: Trypanosoma cruzi
Test: Antitrypanosomatid activity against Trypanosoma cruzi CL Brener epimastigote form
Format: functional, organism-based
Conditions: not given
Method in brief: as §2

SMILES	IC50 [µM]
O=C(Cn1ccnc1[N+](=O)[O-])NCc1ccccc1 [BENZNIDAZOLE]	3.4

Test system: Trypanosoma cruzi
Test: Trypanocidal activity against Trypanosoma cruzi CL Brener trypomastigote form in mouse blood at 250 ug/mL
Format: functional
Conditions: not given
Method in brief: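 Trypomastigotes taken from infected mouse blood; compound in DMSO diluted with PBS to 250 µg/mL, mixed with blood containing 10^6 parasites at 90/10 ratio, incubated 24 h at 4°C. Parasites counted by the Brener method under microscope; gentian violet positive and PBS negative controls.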

SMILES	Activity [%]
CCCCOC(=O)c1[nH]c2ccc([N+](=O)[O-])cc2[n+]1[O-]	0
CN(C)c1ccc(C(=C2C=CC(=[N+](C)C)C=C2)c2ccc(N(C)C)cc2)cc1.[Cl-] [GENTIAN VIOLET]	100
